Compound activity (PubChem BioAssay)
This is one part of a sample in which hits are shown more often than they occur.
XBP1 UPR activ: adaptive UPR (XBP1) activation. CHO-XBP1 luciferase reporter, IRE1-XBP1 UPR activation, luminescence; percent of tunicamycin response, DMSO as zero. actives 0.33% (n = 330,000). activation, % at 20 µM;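 active = versus positive control, 20 µM dose yields 30% or more activation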;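 note: 100% = tunicamycin at 10 µg/mL and 0% = DMSO only wells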
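Assay system: IRE1-XBP1 luciferase reporter CHO line. Input: 1000 cells/well. Buffer or medium: F12 with 10% serum. Doses: 20 µM, 1% DMSO. Times: overnight seeding at 37 °C, 6 h compound treatment at 37 °C. Technique: Steady-Glo luciferase glow luminescence, 10 min after reagent addition.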
CHOP UPR activ: apoptotic UPR (CHOP) activation | CHO-CHOP luciferase reporter, luminescence; percent of tunicamycin response over DMSO baseline | activation, % at 10 µM | actives 0.34% (n = 330,000);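 active = at 10 µM dose, activation of 40% or more, normalized to positive control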;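 note: 100% = tunicamycin at 10 µg/mL and 0% = DMSO alone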
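Evaluation: % reporter activation, DMSO baseline versus tunicamycin full activation; System: CHO-CHOP luciferase reporter cell line; Input: 500 cells/well; Incubation: 6 h compound treatment, 37 °C; Measured by: Steady-Glo luciferase luminescence; Dosing: one dose, 10 µM in 0.5% DMSO; Buffer or medium: F12 medium, 10% FBS; Benchmarks: positive tunicamycin 10 µg/mL, negative DMSO alone.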
A1 inh: inhibitors of the anti-apoptotic protein A1, read as caspase activation. MEF A1-2A-BIM cells, Caspase-Glo 3/7 luminescence, 3 h; percent of clofoctol response, vehicle zero. caspase activation, % (concentration not given with the values). actives 0.066% (n = 330,000);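 active = over half of replicate activation scores above 10%, or exactly half above 10 with the replicate mean above 10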
CHOP inh: inhibitors of CHOP induction in ER stress response; CHO-K1 CHOP-promoter luciferase, tunicamycin-induced, 15-18 h; inhibition, % at 10 µM; actives 3.8% (n = 220,000);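 active = compounds that reduced the stress-induced luciferase reporter signal by more than about 70% of percent inhibition, limit read from the data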;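 note: 0% = tunicamycin plus vehicle and 100% = wells without tunicamycin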
UPR CHOP confirm: apoptotic UPR (CHOP) activation, confirmed; shares compounds with CHOP UPR activ; CHO-CHOP cells, CHOP-luciferase reporter luminescence; percent of tunicamycin response, DMSO as zero; activation, % at 10 µM; actives 64% (n = 1,000); AID 463112; in the data active = activation above about 33%;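 note: 0% = DMSO wells and 100% = tunicamycin 10 µg/mL wells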
Active calls of the source: *; nt = not tested or not shown.

SMILES	XBP1 UPR activ	CHOP UPR activ	A1 inh	CHOP inh	UPR CHOP confirm
CC(C)N1CSC(=S)N(Cc2ccccc2)C1	1	75*	-1	24	94*
O=C1C(=O)c2c(C(=O)c3ccccc3)coc2-c2ccccc21	23	48*	0	52	30
O=C(CN1CCN(S(=O)(=O)c2ccc(Br)cc2)CC1)c1ccc(O)c(O)c1	30	61*	1	nt	7
C=CCSc1nnc(-c2sc(-c3ccccc3)nc2C)n1C	3	2	1	12	nt
COc1cccc(N2CCN(C(=O)C3CCC(=O)N(C4CCCCCC4)C3)CC2)c1 (stereo not given)	-7	1	0	nt	nt
COc1ccc(N=Nc2ccc(O)c3ncccc23)cc1	11	153*	-2	61	148*
CCCS(=O)(=O)c1c(S(=O)(=O)CCC)c2c(N)cccn2c1C(=O)c1ccc(OC)cc1	-4	55*	0	-12	0
Oc1ccc(-c2csc(-c3cccnc3)n2)cc1O	0	31	-7	40	nt
O=[N+]([O-])c1ccc(Sc2cccc3cccnc23)c([N+](=O)[O-])c1	-2	256*	-1	15	158*
CSc1nnc(NC(=O)c2nc(S(=O)(=O)Cc3ccccc3)ncc2Cl)s1	-8	56*	nt	nt	61*
O=[N+]([O-])c1ccc(Sc2cccc3cccnc23)cc1	7	2	-1	20	nt
CCCn1c(CN2CCN(C(=O)OCC)CC2)nc2cc(NC(=O)C(C)C)ccc21	-4	50*	0	nt	0
C/C(CCc1oc2c(Br)cc(Br)cc2c1-c1ccc(C)o1)=N\O	7	89*	0	18	-2
COc1ccc(C(=O)CCS(=O)(=O)c2ccc(F)cc2)cc1OC	-9	44*	1	nt	11
CC(=O)c1ccc(OCC(=O)OCC(=O)N(CC(C)C)c2c(N)n(Cc3ccccc3)c(=O)[nH]c2=O)cc1	1	1	nt	nt	nt
CC1(C)Oc2ccc3ccc(=O)oc3c2[C@@H](O)[C@H]1O	-1	-1	1	nt	nt
COc1ccc(CC(C)CC(=O)Nc2ccc(OC)cc2)cc1 (stereo not given)	-8	0	0	nt	nt
Oc1ccc(N=Nc2ccc3c(c2)OCCO3)c2cccnc12	-2	8	-4	0	nt
CC1CCCC(C)N1C(=O)COC(=O)c1cccnc1Cl (stereo not given)	2	2	-1	nt	nt
COc1ccc(CNC(=S)Nc2ccccc2-c2ccccc2)cc1	-3	2	0	9	nt
CCNS(=O)(=O)c1ccc(NC(=O)Nc2ccc3c(c2)OCO3)cc1	3	1	0	nt	nt
O=C(Oc1c(CN2CCOCC2)cc(Cl)c2cccnc12)c1ccccc1F	20	79*	0	67	70*
CCOc1ccc2nc(SC3CC(=O)N(c4ccc(OC)cc4)C3=O)sc2c1 (stereo not given)	-7	45*	0	31	24
Cc1ccc(NC(=O)c2sc(Cl)nc2-c2ccccc2)cc1	-5	-1	0	30	nt
COc1ccc(/C=C/c2ccc3cccc(O)c3n2)c(OC)c1OC	11	135*	0	nt	31
SMILES	XBP1 UPR activ	CHOP UPR activ	A1 inh	CHOP inh	UPR CHOP confirm
COc1ccc(C(=O)N/N=C/c2ccc(N(C)c3ccccc3)cc2)cc1	2	-1	2	nt	nt
CCOC(=O)c1cnc(-n2nc(C)cc2C)nc1NCc1ccccc1	19	74*	1	-80	25
COc1ccc(OC)c(/C=C/c2[nH]c(=O)[nH]c(=O)c2[N+](=O)[O-])c1	-3	2	nt	nt	nt
NC(=O)CC(NC(=O)c1ccc(Br)cc1)c1ccc(N2CCN(c3ccccc3)CC2)c([N+](=O)[O-])c1 (stereo not given)	0	-2	-1	nt	nt
CC(=O)c1cccc(NC(=O)CSc2ncc(C(=O)Nc3ccccc3)c(=O)n2C)c1	-4	299*	-6	nt	460*
COc1cccc(C(=O)NC2CCNCC2)c1	-5	0	1	nt	nt
Oc1c(CN2CCCCC2)cc(Br)c2cccnc12	26	88*	-2	nt	125*
COc1ccc(/C=C/C(=O)c2ccc([N+](=O)[O-])o2)cc1OC	-8	82*	2	nt	-1
COC(=O)C1=C(C)N(c2ccc(C)c(C)c2)/C(=C/c2cccs2)C1=O	15	90*	2	10	50*
COC(=O)c1ccc(NC(=O)c2nc(S(=O)(=O)Cc3cccc(C)c3)ncc2Cl)cc1	-11	95*	2	nt	27
Cn1c(SCC(=O)NCC2CCCO2)ncc(C(=O)Nc2ccc(Cl)cc2)c1=O (stereo not given)	5	158*	-8	nt	138*
CCn1cc(C(=O)N(C)c2ccccc2F)c2cc(OC)c(OC)cc2c1=O	0	0	1	nt	nt
Oc1ccc(-c2csc(-c3ccccc3)n2)cc1O	13	143*	-1	-92	53*
Cn1c2ccccc2c(=O)c2c(=O)n(-c3ccccc3)c(C3CCCCC3)nc21	-1	3	0	35	nt
COc1ccc(-c2cc(C(=O)N(C)Cc3nc4ccccc4c(=O)[nH]3)c3ccccc3n2)cc1OC	-2	3	1	nt	nt
CN(CC(O)COc1ccc(OCC(O)CN(C)C2CCCCC2)cc1)C1CCCCC1 (stereo not given)	2	1	0	22	nt
Oc1ccc(/C=N/N=C/c2ccc(O)c(O)c2)cc1O	28	67*	-2	nt	9
O=C(COC(=O)c1ccc(O)cc1)NC1CCCCCC1	2	1	-1	nt	nt
Cc1nc([N+](=O)[O-])cn1CC(=O)c1ccc(Cl)cc1	-5	4	0	nt	nt
Cc1oc2c(c1C(=O)c1ccccc1)C(=O)C(=O)c1ccccc1-2	-1	67*	0	nt	-2
O=C(CN1CCN(c2ccccc2F)CC1)c1ccc(O)c(O)c1	49*	108*	-1	nt	41*
CC(=O)Oc1c(S(=O)(=O)c2ccc(C)cc2)c(C)nn1C(C)(C)C	-2	1	0	50	nt
O=C(CSc1nnc(N2CCCC2)n1-c1ccccc1Cl)N1CCN(c2ccccn2)CC1	2	-1	nt	nt	nt
O=c1oc(-c2ccc(O)c(O)c2)cc2cccc(O)c12	19	54*	nt	nt	9
Cc1ccc(S(=O)(=O)Nc2cccc3ncccc23)s1	-6	219*	-1	nt	10
CC(/C=N/Nc1nc(N2CCCCC2)nc(N2CCCCC2)n1)=C\c1ccccc1	-2	0	-1	73*	nt
O=C(c1ccc(Br)cc1)C(CN1CCOCC1)c1ccccc1 (stereo not given)	0	105*	0	nt	137*
